From ChEMBL document CHEMBL2086229, “Synthesis and biological activities of 4-substituted pyrrolo[2,3-a]carbazole Pim kinase inhibitors” (Eur J Med Chem, 2012) come the findings set out here.

Calls of active or inactive are those of the source. The rule behind the calls is not given here.

Experiment [1] concerns PC-3. Description: Antiproliferative activity against human PC3 cells after 48 hrs by resazurin reduction test. Type of experiment: functional, cell-based. The gist of the method:
(§1)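 Cells kept as monolayers in Glutamax MEM with Earle's salts, 10% fetal calf serum, sodium pyruvate, non-essential amino acids and gentamicin, 37 °C, 5% CO2. Seeded at 5 × 10³ cells/well, adhered 16 h, then given drug from 20 mM DMSO stock for 48 h continuously. Resazurin (25 μg/mL, 1 h, 37 °C) fluorescence read at ex 530/em 590 nm. IC50 taken from concentration–survival curve versus control wells, blank subtracted.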

The target of experiment [2] is T1, Serine/threonine-protein kinase pim-1 (Homo sapiens, UniProt P11309). Nature of the experiment: Inhibition of human Pim1 using RSRHSSYPAGT as substrate.
Target sequence in this assay (P11309 whole entry): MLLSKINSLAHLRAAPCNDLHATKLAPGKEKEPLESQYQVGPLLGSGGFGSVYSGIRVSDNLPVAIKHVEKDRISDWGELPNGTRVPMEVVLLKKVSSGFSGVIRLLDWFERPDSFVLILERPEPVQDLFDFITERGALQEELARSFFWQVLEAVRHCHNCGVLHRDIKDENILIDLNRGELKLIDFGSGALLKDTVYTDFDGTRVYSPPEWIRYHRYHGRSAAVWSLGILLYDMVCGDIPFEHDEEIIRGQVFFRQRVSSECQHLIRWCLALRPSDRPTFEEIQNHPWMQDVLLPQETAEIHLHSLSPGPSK
For experiment [3], the target named is T1, Serine/threonine-protein kinase pim-1. Nature of the experiment: Inhibition of human Pim1 using RSRHSSYPAGT as substrate assessed as residual activity at 1 uM.
Target sequence in this assay (P11309 whole entry, looked up): as the sequence (P11309 whole entry) above
For experiment [4] the target is unchanged. Nature of the experiment: Inhibition of human Pim1 using RSRHSSYPAGT as substrate assessed as residual activity at 10 uM.
Target sequence in this assay (P11309 whole entry, looked up): as the sequence (P11309 whole entry) above
Experiment [5] deals with Serine/threonine-protein kinase pim-2 (Homo sapiens) (UniProt Q9P1W9). Description: Inhibition of human Pim2 using RSRHSSYPAGT as substrate assessed as residual activity at 10 uM.
Experiment [6] can be described thus: Antiproliferative activity against human fibroblasts after 48 hrs by resazurin reduction test. In kind it is cell-based. The following applies: Fibroblast. The method in brief:
as §1

The target in experiment [7] is Serine/threonine-protein kinase pim-2 (Homo sapiens) (UniProt Q9P1W9). Description: Inhibition of human Pim2 using RSRHSSYPAGT as substrate assessed as residual activity at 1 uM.
The target in experiment [8] is T2, Serine/threonine-protein kinase pim-3 (Homo sapiens, UniProt Q86V86). Description: Inhibition of human Pim3 using RSRHSSYPAGT as substrate assessed as residual activity at 10 uM.
The target of experiment [9] is T2, Serine/threonine-protein kinase pim-3. Description: Inhibition of human Pim3 using RSRHSSYPAGT as substrate.
For experiment [10] the target is unchanged. Description: Inhibition of human Pim3 using RSRHSSYPAGT as substrate assessed as residual activity at 1 uM.
The subject of experiment [11] is PA-1. Description: Antiproliferative activity against human PA1 cells after 48 hrs by resazurin reduction test. Type of experiment: functional, cell-based. The gist of the method: as §1
Experiment [12] concerns DU-145. Nature of the experiment: Antiproliferative activity against human DU145 cells after 48 hrs by resazurin reduction test. Type of experiment: functional, cell-based. The method in brief:
as §1

The test system of experiment [13] is PC-3. Nature of the experiment: Antiproliferative activity against human PC3 cells assessed as growth inhibition at 1 uM after 48 hrs by resazurin reduction test. Type of experiment: functional, cell-based. The method in brief:
(§2)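 PA1 and PC3 cells seeded at 5 × 10³ per well, adhered 16 h, then exposed 48 h continuously to a single drug concentration (1 or 10 μM) from 20 mM DMSO stock. Growth read by resazurin reduction (25 μg/mL, 1 h, 37 °C), fluorescence ex 530/em 590 nm, as survival relative to control wells after blank subtraction.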

The subject of experiment [14] is PA-1. Nature of the experiment: Antiproliferative activity against human PA1 cells assessed as growth inhibition at 10 uM after 48 hrs by resazurin reduction test. Type of experiment: functional, cell-based. The gist of the method: as §2
Experiment [15] deals with PA-1. Description: Antiproliferative activity against human PA1 cells assessed as growth inhibition at 1 uM after 48 hrs by resazurin reduction test. In kind it is functional, cell-based. The gist of the method:
as §2

The test system of experiment [16] is PC-3. Description: Antiproliferative activity against human PC3 cells assessed as growth inhibition at 10 uM after 48 hrs by resazurin reduction test. In kind it is functional, cell-based. The gist of the method: as §2

Serine/threonine-protein kinase pim-2 (Homo sapiens), sequence (Q9P1W9 whole entry, looked up): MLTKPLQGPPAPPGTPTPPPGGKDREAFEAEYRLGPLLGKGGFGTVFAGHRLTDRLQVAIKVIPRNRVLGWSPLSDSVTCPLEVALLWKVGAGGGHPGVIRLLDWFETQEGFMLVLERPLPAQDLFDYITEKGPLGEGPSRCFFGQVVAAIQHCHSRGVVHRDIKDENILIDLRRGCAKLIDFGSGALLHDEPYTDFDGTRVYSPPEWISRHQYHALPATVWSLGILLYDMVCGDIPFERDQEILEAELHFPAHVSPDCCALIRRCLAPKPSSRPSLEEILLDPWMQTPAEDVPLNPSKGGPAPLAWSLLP

Consider `COC(=O)c1cc2c3ccccc3[nH]c2c2[nH]ccc12`, for which the IC50 in experiment [1] (PC-3, 48 h) was 6 µM; in experiment [2] it was 3 µM; in experiment [6], 8 µM; in [9], 0.5 µM; in experiment [11] (PA-1, 48 h), 27 µM; in experiment [12] (DU-145, 48 h), > 50 µM. For the same molecule, the Activity in [3] was 57%; in experiment [4], 15%; in experiment [5] it was 75%; in [7], 95%; in experiment [8] it was 24%; in [10], 47%.
Consider `O=C(O)c1cc2c3ccccc3[nH]c2c2[nH]ccc12`, for which the “growth inhibition (GI)” value in experiment [13], in experiment [14], in experiment [15] and in experiment [16] was “inactive” in each case. For the same molecule, the Activity was found to be 90% in [3]; 70% in [4]; 93% in experiment [5]; 100% in [7]; 65% in [8]; 101% in [10].
Take `Nc1cccc2[nH]c3c(cc(C(=O)O)c4cc[nH]c43)c12`: the “growth inhibition (GI)” value in [13], in experiment [14], in [15] and in experiment [16] was “inactive” in each case. For the same molecule, the Activity in experiment [3] turned out to be 103%; in [4], 87%; in experiment [5], 89%; in [7] it was 101%; in [8], 55%; in experiment [10], 103%.
`O=Cc1c[nH]c2c1ccc1c3ccccc3[nH]c12` gave an IC50 in [6] of 21 µM.
Consider `COC(=O)c1cc2c([nH]c3cccc(N)c32)c2[nH]ccc12`, for which the “growth inhibition (GI)” value in experiment [1], in experiment [11] and in experiment [12] was “inactive” in each case. In addition, the Activity was determined as 90% in [3]; 39% in experiment [4]; 77% in experiment [5]; 93% in experiment [7]; 16% in experiment [8]; 40% in experiment [10]. The 50% inhibitory concentration (IC50) in [9] was found to be 0.41 µM.
